Data taken from PMC9199876 (Clinical and Translational Science, 2022).
Like-named read-outs stand apart in the source and are kept apart here.

Experiments:
OATP1B1/1B3 [1] = assay: Clinical DDI: effect of single-dose i.v. rifampin; type: in vivo, humans (healthy adults); conditions: plasma trazpiroben; trazpiroben with rifampin relative to trazpiroben alone
How it was run: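 Healthy fasted adults (n = 12) in a two-way crossover: an oral 25 mg capsule of test compound alone, or given immediately after 600 mg rifampin i.v. over 30 min. Washout was ≥7 days. Plasma parent and metabolite were assayed by validated LC-MS/MS and analysed noncompartmentally. The ANOVA on log-transformed AUC∞ and Cmax gave the LSM difference (B – A), which was exponentiated to give GMRs with 90% CIs.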

[2] = Safety and tolerability assessment; type: in vivo, humans (healthy adults); conditions: for Number of participants with TEAEs / TEAE: Abdominal pain, upper / TEAE: Cough / TEAE: Dermatitis contact / TEAE: Gastrointestinal disorders / TEAE: Headache / TEAE: Nasal congestion / TEAE: Nervous system disorders / TEAE: Respiratory, thoracic, and mediastinal disorders / TEAE: Sensory disturbance / TEAE: Sinus congestion / TEAE: Skin and subcutaneous tissue disorders / TEAE: Sneezing: n = 12
How it was run: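 Twelve healthy adults received a single oral 25 mg dose with and without i.v. rifampin 600 mg in crossover. TEAEs were monitored throughout. Vital signs and triplicate 12-lead ECGs were taken at screening (day −28 to −2), predose, and 1, 2, 4, 8 and 48 h post dose in each period. Serum chemistry, hematology and urinalysis were also run. Follow-up included a full physical exam, vital signs and ECG.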

[3] = oral administration, rats; cited from earlier work
[4] = oral administration, dogs; cited from earlier work
[5] = system: cytosolic NADPH-dependent reductases; conditions: in vitro; cited from earlier work
CYP3A4 [6] = conditions: in vitro; cited from earlier work
CYP2C8 = conditions: in vitro; cited from earlier work
[7] = ref data on file, cited from earlier work
[8] = preclinical; cited from earlier work
CYP2D6 = conditions: in vitro, clinically relevant dose (0.06 μM); cited from earlier work
CYP3A = conditions: in vitro, clinically relevant dose (0.06 μM); cited from earlier work
CYP3A4 [9] = conditions: phase I DDI studies; cited from earlier work
p-glycoprotein (P-gp) = conditions: in vitro; cited from earlier work
OATP1B1/1B3 [10] = conditions: in vitro; cited from earlier work
[11] = system: breast cancer resistance protein (BCRP); conditions: in vitro; cited from earlier work
MATE1 [12] = conditions: in vitro; cited from earlier work
MATE2-K [13] = conditions: in vitro; cited from earlier work
OAT1 [14] = conditions: in vitro; cited from earlier work
OAT3 [15] = conditions: in vitro; cited from earlier work
OCT2 = conditions: in vitro; cited from earlier work
BCRP = conditions: at a clinically relevant dose; cited from earlier work
bile salt export pump = conditions: at a clinically relevant dose; cited from earlier work
MATE1 [16] = conditions: at a clinically relevant dose; cited from earlier work
MATE2-K [17] = conditions: at a clinically relevant dose; cited from earlier work
OAT1 [18] = conditions: at a clinically relevant dose; cited from earlier work
OAT3 [19] = conditions: at a clinically relevant dose; cited from earlier work
OATP1B1/1B3 [20] = conditions: at a clinically relevant dose; cited from earlier work
[21] = trazpiroben 25 mg + rifampin 600 mg
[22] = fasted rats, oral radiolabeled trazpiroben, after 24 h

## O=C(O)c1cccc(CN2CN(C3CCCCC3)C3(CCN(CCCC(=O)c4ccccc4)CC3)C2=O)c1 [trazpiroben, Trazpiroben]
OATP1B1/1B3 [1]
  AUC∞ geometric mean ratio (90% CI): 5.16 (4.25–6.25) fold
  C max geometric mean ratio (90% CI): 6.24 (4.62–8.42) fold
[2]; all participants, throughout the study
  serum chemistry, hematology, urinalysis, vital signs, and ECG results: remained within normal limits
[2]; current study
  AE relating to QT prolongation: no clinically relevant AE relating to QT prolongation
[2]; overall (both treatments)
  Number of participants with TEAEs: 6 (50) n (%)
  TEAE: Abdominal pain, upper: 1 (8) n (%)
  TEAE: Cough: 1 (8) n (%)
  TEAE: Dermatitis contact: 1 (8) n (%)
  TEAE: Gastrointestinal disorders: 1 (8) n (%)
  TEAE: Headache: 2 (17) n (%)
  TEAE: Nasal congestion: 1 (8) n (%)
  TEAE: Nervous system disorders: 3 (25) n (%)
  TEAE: Respiratory, thoracic, and mediastinal disorders: 2 (17) n (%)
  TEAE: Sensory disturbance: 1 (8) n (%)
  TEAE: Sinus congestion: 1 (8) n (%)
  TEAE: Skin and subcutaneous tissue disorders: 1 (8) n (%)
  TEAE: Sneezing: 1 (8) n (%)
[2]; single agent or in combination with rifampin, healthy participants
  tolerability: well‐tolerated
[2]; [21]
  Number of participants with TEAEs: 2 (17) n (%)
  TEAE: Abdominal pain, upper: 0 (0) n (%)
  TEAE: Cough: 1 (8) n (%)
  TEAE: Dermatitis contact: 0 (0) n (%)
  TEAE: Gastrointestinal disorders: 0 (0) n (%)
  TEAE: Headache: 1 (8) n (%)
  TEAE: Nasal congestion: 1 (8) n (%)
  TEAE: Nervous system disorders: 1 (8) n (%)
  TEAE: Respiratory, thoracic, and mediastinal disorders: 1 (8) n (%)
  TEAE: Sensory disturbance: 0 (0) n (%)
  TEAE: Sinus congestion: 0 (0) n (%)
  TEAE: Skin and subcutaneous tissue disorders: 0 (0) n (%)
  TEAE: Sneezing: 0 (0) n (%)
[2]; trazpiroben 25 mg alone
  Number of participants with TEAEs: 6 (50) n (%)
  TEAE: Abdominal pain, upper: 1 (8) n (%)
  TEAE: Cough: 0 (0) n (%)
  TEAE: Dermatitis contact: 1 (8) n (%)
  TEAE: Gastrointestinal disorders: 1 (8) n (%)
  TEAE: Headache: 2 (17) n (%)
  TEAE: Nasal congestion: 0 (0) n (%)
  TEAE: Nervous system disorders: 3 (25) n (%)
  TEAE: Respiratory, thoracic, and mediastinal disorders: 1 (8) n (%)
  TEAE: Sensory disturbance: 1 (8) n (%)
  TEAE: Sinus congestion: 1 (8) n (%)
  TEAE: Skin and subcutaneous tissue disorders: 1 (8) n (%)
  TEAE: Sneezing: 1 (8) n (%)
[2]; trazpiroben alone
  participants reporting contact dermatitis: 8%
  participants reporting headache: 17%
  participants reporting sensory disturbance: 8%
  participants reporting sinus congestion: 8%
  participants reporting upper abdominal pain: 8%
[2]; whole study
  severity of TEAEs: mild
[2]; whole study, 12 participants
  number of TEAEs recorded: 10
[2]; whole study, trazpiroben alone and with rifampin
  deaths, serious AEs, discontinuations due to an AE: no deaths, serious AEs, or discontinuations due to an AE
[3]
  absolute bioavailability: ~ 20%
[4]
  absolute bioavailability: ~ 20%
[5]
  share of metabolism via non-CYP cytosolic NADPH-dependent reductases (to M23): 56.7%
CYP3A4 [6]
  share of metabolism via CYP3A4: 25.8%
CYP2C8
  share of metabolism via CYP2C8: 11.8%
[7]; bile duct cannulated rats
  dosed radioactivity excreted in bile: ~ 86%
  dosed radioactivity excreted in feces: 11%
  dosed radioactivity excreted in urine: 5%
[7]; [22]
  dosed radioactivity excreted in feces: ~ 94%
  dosed radioactivity excreted in urine: 6%
[8]
  accumulation after repeated doses: minor accumulation
  increase of plasma concentrations with dose: dose‐proportional manner
CYP2D6
  inhibition of CYP2D6: does not inhibit
CYP3A
  inhibition of CYP3A: does not inhibit
CYP3A4 [9]
  sensitivity to CYP3A4 inhibition: relatively insensitive
p-glycoprotein (P-gp)
  substrate of p-glycoprotein (P-gp): substrate
OATP1B1/1B3 [10]
  substrate of OATP1B1/1B3: substrate
[11]
  substrate of BCRP: not a substrate
MATE1 [12]
  substrate of MATE1: not a substrate
MATE2-K [13]
  substrate of MATE2-K: not a substrate
OAT1 [14]
  substrate of OAT1: not a substrate
OAT3 [15]
  substrate of OAT3: not a substrate
OCT2
  substrate of OCT2: not a substrate
BCRP
  inhibitor of BCRP: not an inhibitor
Bile salt export pump
  inhibitor of bile salt export pump: not an inhibitor
MATE1 [16]
  inhibitor of MATE1: not an inhibitor
MATE2-K [17]
  inhibitor of MATE2-K: not an inhibitor
OAT1 [18]
  inhibitor of OAT1: not an inhibitor
OAT3 [19]
  inhibitor of OAT3: not an inhibitor
OATP1B1/1B3 [20]
  inhibitor of OATP1B1/1B3: not an inhibitor
